Measurements as given in ChEMBL document CHEMBL1154849, “Bafilomycins produced in culture by Streptomyces spp. isolated from marine habitats are potent inhibitors of autophagy” (2010).
The source made the active and inactive calls. The rule behind the calls is not given here.

Key:
Type in all cases: functional, cell-based
MCF7 [1] = test: […] in human MCF7 cells expressing EGFP-LC3 assessed as EGFP levels at 100 nM after 4 hrs by Western blotting relative to control
Procedure, shortened: (§1)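 MCF-7 cells expressing EGFP-LC3 were exposed for 4 h to compounds alone or in combinations. Free EGFP band formation, a readout of EGFP-LC3 degradation, was followed by Western blot with anti-GFP antibody.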

MCF7 [2] = test: Induction of autophagosome accumulation in human MCF7 cells expressing EGFP-LC3 assessed as punctate EGFP-LC3 level at => 1 nM after 4 hrs by automated microscopy relative to control
MCF7 [3] = test: Inhibition of rapamycin-induced autophagy in human MCF7 cells expressing EGFP-LC3 assessed as decrease in EGFP levels at 100 nM after 4 hrs by Western blotting relative to control; procedure, shortened: as §1
MCF7 [4] = test: Induction of autophagosome accumulation in human MCF7 cells expressing EGFP-LC3 assessed as punctate EGFP-LC3 level at => 10 nM after 4 hrs by automated microscopy relative to control
MCF7 [5] = test: Induction of autophagosome accumulation in human MCF7 cells expressing EGFP-LC3 assessed as punctate EGFP-LC3 level at => 100 nM after 4 hrs by automated microscopy relative to control
MCF7 [6] = test: […] in human MCF7 cells expressing EGFP-LC3 assessed as EGFP levels at 30 nM after 4 hrs by Western blotting relative to control
MCF7 [7] = test: Induction of autophagosome accumulation in human MCF7 cells expressing EGFP-LC3 assessed as punctate EGFP-LC3 level at 0.3 nM after 4 hrs by automated microscopy relative to control

CO/C1=C\C(C)=C\[C@@H](C)[C@@H](O)[C@@H](C)C/C(C)=C/C=C/[C@H](OC)[C@@H]([C@@H](C)[C@@H](O)[C@H](C)[C@@]2(O)C[C@@H](OC(=O)/C=C/C(=O)NC3=C(O)CCC3=O)[C@H](C)[C@@H](C(C)C)O2)OC1=O
Activity (MCF7 [1]): inactive | Activity (MCF7 [2]): Active | Activity (MCF7 [3]): Active

CO/C1=C\C(C)=C\[C@@H](C)[C@@H](O)[C@@H](C)C/C(C)=C/C=C/[C@H](OC)[C@@H]([C@@H](C)[C@@H](O)[C@H](C)[C@@]2(O)C[C@@H](O)[C@H](C)[C@@H](C(C)C)O2)OC1=O
Activity (MCF7 [1]): inactive | Activity (MCF7 [2]): Active | Activity (MCF7 [3]): Active

CO[C@H]1/C=C/C=C(\C)C[C@H](C)[C@H](O)[C@H](C)/C=C(C)/C=C(\C)C(=O)O[C@@H]1[C@@H](C)[C@@H](O)[C@H](C)[C@@]1(OC)C[C@@H](OC)[C@H](C)[C@@H](C(C)C)O1
Activity (MCF7 [1]): inactive | Activity (MCF7 [2]): Active | Activity (MCF7 [3]): Active

CO/C1=C\C(C)=C\[C@@H](C)[C@@H](O)[C@@H](C)C/C(C)=C/C=C/[C@H](OC)[C@@H]([C@@H](C)[C@@H](O)[C@H](C)[C@@]2(O)C[C@@H](OC(=O)C[C@@H]3SC[C@@H](C(=O)O)NC3=O)[C@H](C)[C@@H](C(C)C)O2)OC1=O
Activity (MCF7 [1]): inactive | Activity (MCF7 [4]): Active | Activity (MCF7 [3]): Active

CO[C@H]1/C=C/C=C(\C)C[C@H](C)[C@H](O)[C@H](C)/C=C(C)/C=C(\C)C(=O)O[C@@H]1[C@@H](C)[C@@H](O)[C@H](C)C(=O)/C=C/[C@H](C)[C@H](O)C(C)C
Activity (MCF7 [1]): inactive | Activity (MCF7 [4]): Active | Activity (MCF7 [3]): Active

CO/C1=C\C(C)=C\[C@@H](C)[C@@H](O)[C@@H](C)C/C(C)=C/C=C/[C@H](OC)[C@@H]([C@@H](C)/C=C(\C)C2=C[C@@H](OC)[C@H](C)[C@@H](C(C)C)O2)OC1=O
Activity (MCF7 [1]): Active | Activity (MCF7 [5]): Active | Activity (MCF7 [3]): inactive

CO[C@H]1C[C@@H]2CC[C@@H](C)[C@@](O)(O2)C(=O)C(=O)N2CCCC[C@H]2C(=O)O[C@H]([C@H](C)C[C@@H]2CC[C@@H](O)[C@H](OC)C2)CC(=O)[C@H](C)/C=C(\C)[C@@H](O)[C@@H](OC)C(=O)[C@H](C)C[C@H](C)/C=C/C=C/C=C/1C
Activity (MCF7 [6]): Active

CO/C1=C\C(C)=C\[C@@H](C)[C@@H](O)[C@@H](C)C/C(C)=C/C=C/[C@H](OC)[C@@H]([C@@H](C)[C@@H](O)[C@H](C)[C@@]2(OC)C[C@@H](OC)[C@H](C)[C@@H](C(C)C)O2)OC1=O
Activity (MCF7 [1]): inactive | Activity (MCF7 [4]): Active | Activity (MCF7 [3]): Active

CO/C1=C\C(C)=C\[C@@H](C)[C@@H](O)[C@@H](C)C/C(C)=C/C=C/[C@H](OC)[C@@H]([C@@H](C)[C@@H](O)[C@H](C)[C@@]2(O)C[C@@H](OC)[C@H](C)[C@@H](C(C)C)O2)OC1=O [BAFILOMYCIN G]
Activity (MCF7 [1]): inactive | Activity (MCF7 [7]): Active | Activity (MCF7 [3]): Active
